Source: ChEMBL document CHEMBL1139464, “SAR and 3D-QSAR studies on thiadiazolidinone derivatives: exploration of structural requirements for glycogen synthase kinase 3 inhibitors” (J Med Chem, 2005)

What was measured:
[1] = target: Glycogen synthase kinase-3 (Oryctolagus cuniculus); assay: Inhibition of rabbit GSK3
[2] = target: Dual specificity mitogen-activated protein kinase kinase 1 (Homo sapiens) (UniProt Q02750); assay: Inhibition of MEK1K at 10 uM
Method in brief: (§1)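 Pan-kinase selectivity screen run at an outside lab using previously described assays for each kinase. Activated kinase phosphorylates its appropriate peptide or protein substrate with test substance at 10 µM. Percent inhibition is taken against control incubations in which the inhibitor is replaced by DMSO, with staurosporine as reference. Reported as the mean of duplicate determinations.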

[3] = target: Tyrosine-protein kinase Lck (Homo sapiens) (UniProt P06239); assay: Inhibition of protein kinase p56 at 10 uM
Method in brief: as §1

[4] = target: Tyrosine-protein kinase ABL1 (Homo sapiens) (UniProt P00519); assay: Inhibition of Abl kinase at 10 uM
Method in brief: as §1

[5] = target: CaM kinase II (Homo sapiens) (UniProt Q13557+Q13555+Q13554+Q9UQM7); assay: Inhibition of CAMK2 at 10 uM; format: protein assay
Method in brief: as §1

[6] = target: Epidermal growth factor receptor (Homo sapiens) (UniProt P00533); assay: Inhibition of EGF tyrosine kinase at 10 uM
Method in brief: as §1

[7] = target: Insulin receptor (Homo sapiens) (UniProt P06213); assay: Inhibition of IRK at 10 uM
Method in brief: as §1

[8] = target: Mitogen-activated protein kinase; ERK1/ERK2 (Homo sapiens) (UniProt P27361+P28482); assay: Inhibition of MAPK at 10 uM; format: protein assay
Method in brief: as §1

Sequence of Epidermal growth factor receptor (Homo sapiens) (P00533 whole entry): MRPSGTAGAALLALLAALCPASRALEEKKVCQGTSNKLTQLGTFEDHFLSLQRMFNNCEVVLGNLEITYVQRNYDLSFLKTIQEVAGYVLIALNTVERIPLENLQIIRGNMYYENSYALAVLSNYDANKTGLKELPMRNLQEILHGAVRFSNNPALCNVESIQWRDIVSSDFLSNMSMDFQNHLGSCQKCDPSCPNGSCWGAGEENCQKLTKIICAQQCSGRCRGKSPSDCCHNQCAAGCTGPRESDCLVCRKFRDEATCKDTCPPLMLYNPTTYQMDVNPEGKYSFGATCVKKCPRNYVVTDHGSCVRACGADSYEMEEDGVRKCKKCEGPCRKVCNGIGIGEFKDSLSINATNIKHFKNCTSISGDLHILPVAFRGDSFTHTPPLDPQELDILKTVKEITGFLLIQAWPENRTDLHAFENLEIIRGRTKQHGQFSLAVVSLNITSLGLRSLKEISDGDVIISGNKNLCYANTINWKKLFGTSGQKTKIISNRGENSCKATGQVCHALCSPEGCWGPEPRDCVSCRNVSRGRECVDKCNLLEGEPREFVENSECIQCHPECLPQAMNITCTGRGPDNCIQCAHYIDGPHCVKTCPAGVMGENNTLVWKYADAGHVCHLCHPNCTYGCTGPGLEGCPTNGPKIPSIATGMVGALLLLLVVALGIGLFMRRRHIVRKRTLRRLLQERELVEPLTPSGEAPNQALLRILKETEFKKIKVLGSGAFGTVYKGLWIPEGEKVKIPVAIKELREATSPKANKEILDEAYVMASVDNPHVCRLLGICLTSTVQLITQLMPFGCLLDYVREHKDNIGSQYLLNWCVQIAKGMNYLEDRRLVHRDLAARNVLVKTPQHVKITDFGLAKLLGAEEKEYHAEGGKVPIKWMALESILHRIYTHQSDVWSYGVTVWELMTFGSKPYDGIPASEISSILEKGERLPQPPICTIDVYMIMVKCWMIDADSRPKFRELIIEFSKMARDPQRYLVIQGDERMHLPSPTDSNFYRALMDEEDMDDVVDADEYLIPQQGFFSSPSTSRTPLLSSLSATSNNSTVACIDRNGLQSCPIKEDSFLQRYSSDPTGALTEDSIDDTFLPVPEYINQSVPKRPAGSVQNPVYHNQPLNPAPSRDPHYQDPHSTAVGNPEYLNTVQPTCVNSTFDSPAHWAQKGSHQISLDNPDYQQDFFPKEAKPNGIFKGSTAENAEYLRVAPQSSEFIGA
Sequence of Tyrosine-protein kinase Lck (Homo sapiens) (P06239 2-509 limits assumed): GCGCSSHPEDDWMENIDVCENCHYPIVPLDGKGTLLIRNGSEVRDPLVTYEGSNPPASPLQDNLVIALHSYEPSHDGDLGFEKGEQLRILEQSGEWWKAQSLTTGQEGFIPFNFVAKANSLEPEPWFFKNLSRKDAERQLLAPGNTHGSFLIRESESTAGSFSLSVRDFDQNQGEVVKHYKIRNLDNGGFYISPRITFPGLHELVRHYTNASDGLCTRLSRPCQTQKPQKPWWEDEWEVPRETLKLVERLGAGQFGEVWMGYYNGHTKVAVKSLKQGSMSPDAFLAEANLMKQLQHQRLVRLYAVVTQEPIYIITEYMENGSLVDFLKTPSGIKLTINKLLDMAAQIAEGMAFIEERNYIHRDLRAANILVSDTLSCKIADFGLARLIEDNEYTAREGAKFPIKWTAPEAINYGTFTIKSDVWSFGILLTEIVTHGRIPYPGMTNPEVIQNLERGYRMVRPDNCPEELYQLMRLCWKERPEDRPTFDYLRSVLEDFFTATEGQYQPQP
Sequence of Dual specificity mitogen-activated protein kinase kinase 1 (Homo sapiens) (Q02750 whole entry): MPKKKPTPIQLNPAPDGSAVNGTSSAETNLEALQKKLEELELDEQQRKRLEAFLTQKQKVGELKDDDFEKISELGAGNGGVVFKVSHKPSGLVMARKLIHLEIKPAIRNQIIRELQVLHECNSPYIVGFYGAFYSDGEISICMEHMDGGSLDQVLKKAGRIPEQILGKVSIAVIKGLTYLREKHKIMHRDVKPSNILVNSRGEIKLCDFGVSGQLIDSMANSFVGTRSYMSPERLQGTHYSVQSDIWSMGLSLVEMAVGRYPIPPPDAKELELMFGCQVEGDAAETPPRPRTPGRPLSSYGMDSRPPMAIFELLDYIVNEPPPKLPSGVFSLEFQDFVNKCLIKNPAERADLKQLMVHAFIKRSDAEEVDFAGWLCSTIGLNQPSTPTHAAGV
Sequence of Insulin receptor (Homo sapiens) (P06213 28-758 limits assumed): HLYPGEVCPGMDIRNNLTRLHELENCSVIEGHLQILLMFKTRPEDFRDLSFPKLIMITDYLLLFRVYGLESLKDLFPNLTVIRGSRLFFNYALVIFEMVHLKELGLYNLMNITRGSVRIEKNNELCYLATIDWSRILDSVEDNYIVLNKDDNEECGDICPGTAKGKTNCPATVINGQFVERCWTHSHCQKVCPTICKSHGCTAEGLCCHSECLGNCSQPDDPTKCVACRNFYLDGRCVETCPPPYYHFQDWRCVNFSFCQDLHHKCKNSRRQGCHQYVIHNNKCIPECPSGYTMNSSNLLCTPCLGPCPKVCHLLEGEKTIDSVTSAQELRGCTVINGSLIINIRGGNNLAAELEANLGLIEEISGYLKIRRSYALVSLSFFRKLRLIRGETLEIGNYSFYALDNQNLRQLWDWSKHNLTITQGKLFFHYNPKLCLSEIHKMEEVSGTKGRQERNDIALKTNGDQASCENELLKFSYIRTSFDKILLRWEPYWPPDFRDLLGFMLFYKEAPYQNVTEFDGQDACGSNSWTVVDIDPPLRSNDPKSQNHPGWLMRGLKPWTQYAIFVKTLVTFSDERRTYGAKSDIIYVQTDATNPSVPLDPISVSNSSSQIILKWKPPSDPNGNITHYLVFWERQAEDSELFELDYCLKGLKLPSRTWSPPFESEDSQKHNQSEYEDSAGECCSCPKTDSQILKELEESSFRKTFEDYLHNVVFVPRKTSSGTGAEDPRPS
Sequence of Insulin receptor (Homo sapiens) (P06213 763-1382 limits assumed): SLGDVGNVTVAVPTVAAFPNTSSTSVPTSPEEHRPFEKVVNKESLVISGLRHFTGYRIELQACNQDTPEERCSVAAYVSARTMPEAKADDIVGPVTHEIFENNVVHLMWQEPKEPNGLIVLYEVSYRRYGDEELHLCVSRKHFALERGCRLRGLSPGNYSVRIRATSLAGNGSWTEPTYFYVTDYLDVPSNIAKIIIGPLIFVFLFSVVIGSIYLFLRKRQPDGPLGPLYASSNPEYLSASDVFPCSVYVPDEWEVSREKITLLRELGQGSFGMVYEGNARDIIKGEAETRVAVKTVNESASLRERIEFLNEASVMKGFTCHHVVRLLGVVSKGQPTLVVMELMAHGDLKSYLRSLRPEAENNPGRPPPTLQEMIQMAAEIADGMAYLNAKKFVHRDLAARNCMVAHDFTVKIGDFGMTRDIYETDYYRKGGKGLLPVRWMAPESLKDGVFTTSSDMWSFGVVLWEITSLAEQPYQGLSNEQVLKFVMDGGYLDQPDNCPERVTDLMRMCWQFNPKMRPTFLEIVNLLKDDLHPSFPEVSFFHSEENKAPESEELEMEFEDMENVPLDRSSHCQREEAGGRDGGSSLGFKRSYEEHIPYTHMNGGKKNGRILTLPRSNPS
Sequence of Tyrosine-protein kinase ABL1 (Homo sapiens) (P00519 whole entry): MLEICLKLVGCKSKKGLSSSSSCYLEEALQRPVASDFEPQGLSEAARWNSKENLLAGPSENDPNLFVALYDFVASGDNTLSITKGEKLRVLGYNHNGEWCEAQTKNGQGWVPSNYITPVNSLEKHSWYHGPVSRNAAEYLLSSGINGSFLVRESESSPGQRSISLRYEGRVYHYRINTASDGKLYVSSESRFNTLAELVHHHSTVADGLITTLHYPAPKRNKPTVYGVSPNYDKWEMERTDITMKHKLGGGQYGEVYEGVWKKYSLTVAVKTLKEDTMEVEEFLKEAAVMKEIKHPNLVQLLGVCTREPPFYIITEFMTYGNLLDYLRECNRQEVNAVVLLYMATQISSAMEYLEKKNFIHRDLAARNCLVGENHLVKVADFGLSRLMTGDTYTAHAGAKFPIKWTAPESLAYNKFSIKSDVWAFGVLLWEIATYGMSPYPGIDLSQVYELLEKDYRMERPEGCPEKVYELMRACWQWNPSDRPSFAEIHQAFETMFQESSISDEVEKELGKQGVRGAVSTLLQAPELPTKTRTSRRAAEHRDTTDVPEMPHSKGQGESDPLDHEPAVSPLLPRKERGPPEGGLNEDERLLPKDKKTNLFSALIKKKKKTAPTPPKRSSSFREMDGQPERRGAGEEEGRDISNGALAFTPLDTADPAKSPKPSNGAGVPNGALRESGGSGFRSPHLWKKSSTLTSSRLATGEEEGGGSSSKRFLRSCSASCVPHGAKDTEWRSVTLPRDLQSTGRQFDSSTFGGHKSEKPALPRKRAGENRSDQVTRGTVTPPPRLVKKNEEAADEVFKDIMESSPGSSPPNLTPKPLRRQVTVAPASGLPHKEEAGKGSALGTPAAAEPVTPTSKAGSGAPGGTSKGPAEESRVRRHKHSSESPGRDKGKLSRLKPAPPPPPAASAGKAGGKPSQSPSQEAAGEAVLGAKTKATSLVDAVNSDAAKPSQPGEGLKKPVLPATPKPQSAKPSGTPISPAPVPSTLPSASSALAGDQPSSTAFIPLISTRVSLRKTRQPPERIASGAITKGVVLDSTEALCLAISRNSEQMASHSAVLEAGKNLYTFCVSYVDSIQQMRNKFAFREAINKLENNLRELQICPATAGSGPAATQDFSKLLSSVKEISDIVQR

IC50 [1] [µM]	Structure (SMILES)	further results
3	COc1ccc(CCN2C(=O)C=CC2=O)cc1	–
10	CCn1c(=O)sn(C2CCCCC2)c1=O	inhibition [2]: < 10%; inhibition [3]: < 10%; inhibition [4]: < 10%; inhibition [5]: 23%; inhibition [6]: < 10%; inhibition [7]: < 10%; inhibition [8]: < 10%
7	CCn1sc(=O)n(Cc2ccccc2)c1=O [KRM-7777]	–
1.1	Cn1sc(=O)n(-c2ccc(Br)cc2)c1=O	–
2	CCOC(=O)Cn1c(=O)sn(C)c1=O	inhibition [2]: 19%; inhibition [3]: < 10%; inhibition [4]: < 10%; inhibition [5]: 15%; inhibition [6]: 19%; inhibition [7]: 50%; inhibition [8]: < 10%
100	O=C(O)CN1C(=O)CSC1=S [RHODANINE-3-ACETIC ACID]	–
–	Cn1sc(=O)n(Cc2ccccc2)c1=O	inhibition [2]: < 10%; inhibition [3]: 35%; inhibition [4]: < 10%; inhibition [5]: 16%; inhibition [6]: 25%; inhibition [7]: 20%; inhibition [8]: < 10%
12	O=c1ssc(=O)n1-c1ccccc1	–
100	COc1ccc(CCN2C(=O)CSC2=S)cc1	–
2	Cn1sc(=O)n(-c2cccc3ccccc23)c1=O	–
4	Cn1sc(=O)n(-c2cccc(Br)c2)c1=O	–
100	Cn1c(=O)n(-c2ccccc2)c(=O)n1C	–
3	CCOC(=O)CN1C(=O)C=CC1=O	–
> 100	C1=CCN(Cc2ccccc2)C1	–
100	O=C1CNC(=O)N1 [HYDANTOIN]	–
2	Cn1sc(=O)n(-c2ccccc2)c1=O	–
5	CCn1c(=O)sn(C)c1=O	–
> 100	O=C1CCC(=O)C1	–
4	Cn1sc(=O)n(-c2ccc(Cl)cc2)c1=O	–
5	Cc1ccc(-n2c(=O)sn(C)c2=O)cc1	–
100	O=C(Cn1c(=O)n(-c2ccccc2)c(=O)n1CC(=O)c1ccccc1)c1ccccc1	–
6	Cn1sc(=O)n(-c2ccccc2Br)c1=O	–
25	CCn1sc(=O)n(CC)c1=O	–

IC50 [1] [µM]	Structure (SMILES)	further results
35	CCn1c(=O)sn(C(C)C)c1=O	–
> 50	O=C1CCC(=O)N1Cc1ccccc1	–
100	Cn1sc(=O)n(C2CCCCC2)c1=O	–
6	CCn1sc(=O)n(-c2ccccc2)c1=O	–
100	O=C(c1ccccc1)n1c(=O)n(-c2ccccc2)c(=O)n1C(=O)c1ccccc1	–
50	O=C(CN1C(=O)CSC1=S)c1ccccc1	–
> 100	O=C1CCCN1Cc1ccccc1	–
12	O=c1ssc(=O)n1Cc1ccccc1	–
100	Cn1c(=O)ssc1=O	–
3	O=C1C=CC(=O)N1CCCCCc1ccccc1	–
10	CCCn1sc(=O)n(CC)c1=O	–
2	O=C1C=CC(=O)N1CCc1ccccc1	–
100	O=C1CNC(=O)N1Cc1ccccc1	–
100	O=C1CSC(=O)N1 [THIAZOLIDINEDIONE]	–
6	Cn1sc(=O)n(-c2ccc(C(F)(F)F)cc2)c1=O	inhibition [2]: < 10%; inhibition [3]: < 10%; inhibition [4]: < 10%; inhibition [5]: < 10%; inhibition [6]: 17%; inhibition [7]: 36%; inhibition [8]: < 10%
35	O=C1CSC(=S)N1CCc1ccccc1	–
12	O=C1C=CC(=O)C1	–
2.5	COc1ccc(CN2C(=O)C=CC2=O)cc1	–
100	NN1C(=O)CSC1=S [AMINORHODANINE]	–
4	Cn1sc(=O)n(-c2ccc(F)cc2)c1=O	–
8.5	CCn1sc(=O)n(-c2ccc([N+](=O)[O-])cc2)c1=O	inhibition [2]: < 10%; inhibition [4]: < 10%; inhibition [5]: < 10%; inhibition [6]: 40%; inhibition [7]: 46%; inhibition [8]: 10%
10	O=c1sn(Cc2ccccc2)c(=O)n1Cc1ccccc1	inhibition [2]: < 10%; inhibition [3]: 27%; inhibition [4]: < 10%; inhibition [5]: 35%; inhibition [6]: < 10%; inhibition [7]: 19%; inhibition [8]: < 10%
100	O=C1CSC(=O)N1Cc1ccccc1	–
